Article PMC8738139 (Neuron, 2021)

Molecular target: CNGA1 (Homo sapiens, UniProt P29973+Q14028)
Experiment: cryo-EM structures
Format: cell-based
Method in brief: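 HEK293 cells co-transfected with human CNGA1/B1 and a GFP marker, then trypsinised and re-plated 48 h later. Whole-cell currents recorded at 100 mV. Pipette: 140 mM KCl, 5 mM EGTA, 10 mM HEPES pH 7.4, 1 mM cGMP. Bath: 140 mM NaCl, 4 mM KCl, 1 mM EGTA, 10 mM HEPES pH 7.4 plus varied test compound. Ki from Hill fit; mean ± SEM, n=5.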

Sequence of CNGA1 (P29973 141-686): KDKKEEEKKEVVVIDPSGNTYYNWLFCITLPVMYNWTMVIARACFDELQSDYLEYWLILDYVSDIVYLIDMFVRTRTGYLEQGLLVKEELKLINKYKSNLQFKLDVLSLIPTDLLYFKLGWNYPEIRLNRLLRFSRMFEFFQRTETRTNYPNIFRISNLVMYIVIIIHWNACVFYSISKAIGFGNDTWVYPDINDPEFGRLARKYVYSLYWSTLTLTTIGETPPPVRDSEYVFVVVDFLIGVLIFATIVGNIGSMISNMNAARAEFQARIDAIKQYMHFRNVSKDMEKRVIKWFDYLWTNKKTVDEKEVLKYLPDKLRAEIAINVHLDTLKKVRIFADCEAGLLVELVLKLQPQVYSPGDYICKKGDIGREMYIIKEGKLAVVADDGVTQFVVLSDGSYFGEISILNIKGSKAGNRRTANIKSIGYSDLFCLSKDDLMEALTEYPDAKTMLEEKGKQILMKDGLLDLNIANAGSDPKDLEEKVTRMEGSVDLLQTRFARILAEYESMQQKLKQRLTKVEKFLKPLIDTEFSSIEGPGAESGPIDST
Sequence of CNGA1 (Q14028 456-1251): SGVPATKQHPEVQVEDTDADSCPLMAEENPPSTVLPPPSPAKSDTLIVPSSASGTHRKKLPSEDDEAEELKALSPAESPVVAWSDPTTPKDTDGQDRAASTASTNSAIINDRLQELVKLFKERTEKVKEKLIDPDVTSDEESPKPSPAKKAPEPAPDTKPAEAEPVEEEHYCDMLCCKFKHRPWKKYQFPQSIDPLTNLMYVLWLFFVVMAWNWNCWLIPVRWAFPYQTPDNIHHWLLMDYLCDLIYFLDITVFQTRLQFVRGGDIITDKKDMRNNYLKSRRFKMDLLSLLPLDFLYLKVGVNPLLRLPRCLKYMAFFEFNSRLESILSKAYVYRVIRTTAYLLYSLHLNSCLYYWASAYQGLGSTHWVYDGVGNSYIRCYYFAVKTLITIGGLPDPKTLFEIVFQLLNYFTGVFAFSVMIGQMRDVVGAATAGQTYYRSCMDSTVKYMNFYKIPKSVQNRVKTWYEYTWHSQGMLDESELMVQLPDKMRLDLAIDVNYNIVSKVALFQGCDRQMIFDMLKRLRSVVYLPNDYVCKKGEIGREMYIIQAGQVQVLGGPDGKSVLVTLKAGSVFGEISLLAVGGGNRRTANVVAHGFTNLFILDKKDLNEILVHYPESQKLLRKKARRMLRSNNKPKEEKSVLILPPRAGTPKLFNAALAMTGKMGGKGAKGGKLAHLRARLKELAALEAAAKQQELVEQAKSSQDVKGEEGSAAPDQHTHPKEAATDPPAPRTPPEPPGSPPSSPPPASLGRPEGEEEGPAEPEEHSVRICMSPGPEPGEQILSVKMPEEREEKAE

## COc1ccc([C@H]2Sc3ccccc3N(CCN(C)C)C(=O)[C@H]2OC(C)=O)cc1 [L-cis-Diltiazem]
  Ki: 3.68 ± 0.13 µM
